# Active and inactive are the calls of the source.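 The calls were made as follows, unless noted: active = viability at or below 10% of carrier control in both of two separate runs; inconclusive = viability at or below 10% in only one of the two runs; inactive = the rest.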
# What was measured:
# [1] = SK-BR-3 cell growth inhibitors, pilot screen, 24 h, human (AID 572); conditions: SK-BR-3 viability, CellTiter-Glo luminescence, at 10 µM, stronger effect = lower value;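 also: compound exposure lasted between 18 and 24 h rather than exactly 24 h; 100% = carrier-treated control wells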
# [2] = HUVEC growth inhibition – cell-based, human, primary screen (AID 575;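 active = viability at or below 30% in both replicate assays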;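 also: 100% = median of untreated cell wells with 0.1% DMSO on each plate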); conditions: HUVEC proliferation, CellTiter-Glo luminescence, 72 h; at 10 µM; stronger effect = lower value
# Procedure, shortened: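 Test system – primary HUVEC, no more than 12 passages · Dosing – one dose, 10 µM final, 0.1% DMSO · Times – 72 h treatment at 37 °C · Measured by – ATP-based CellTiter-Glo luminescent read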
# [3] = growth inhibitors of H69AR lung tumor, primary screen, human, duplicate replicates (AID 580;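 active = viability at or under a set limit in both replicates, limit being median viability minus 3 SD, cut at about 48% in these data, passing the limit was not always enough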;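 also: 100% = mean luminescence of untreated wells and 0% = no signal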); conditions: H69AR lung tumor cells viability, ATP luminescence, 72 h; at 10 µM; stronger effect = lower value
# [4] = reversal of MRP1-mediated doxorubicin resistance, pilot screen, H69AR cells, doxorubicin co-treatment (AID 601;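 active = viability loss from added drug above about 55%, and viability with drug at most 40%, in both replicates, limit read from the data, passing the limit was not always enough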); conditions: CellTiter-Glo, 72 h, at 10 µM; for differential viability (reversal): stronger effect = higher value
# [5] = 384-well plate pilot, post-Golgi transport modulator project, inhibition of yeast transport mutant growth (AID 636; in the data active = inhibition above about 31%); conditions: absorbance 615 nm, about 18 h, stronger effect = higher value
# [6] = growth suppression of yeast trafficking mutant, preliminary HTS, modulators of trafficking downstream of Golgi apparatus project, 1536-format plate, OD 615 nm (AID 637; in the data active = inhibition above about 30%); conditions: yeast transport mutant growth, absorbance 615 nm, 18 h; stronger effect = higher value
# [7] = H69AR cells + 2 uM doxorubicin, measured here: viability with 2 uM doxorubicin, stronger effect = lower value
# [8] = H69AR cells, compound alone cytotoxicity
SMILES,viability [1],viability [2],viability [3],differential viability (reversal) ([4]; H69AR cells + 2 uM doxorubicin),"viability [4, 7]","viability [4, 8]",inhibition [5],inhibition [6]
CCOC(=O)c1c(N)c(C#N)nn1-c1ccccc1C(=O)OC,96% (inactive),109% (inactive),92.3% (inactive),6.05% (inactive),86.2%,92.3%,-5.87% (inactive),0.73% (inactive)
CCN(CC)CCCN1C(=O)C(O)=C(C(C)=O)C1c1cccc(OC)c1 (stereo unspecified),97% (inactive),101% (inactive),93% (inactive),5.69% (inactive),87.3%,93%,-3.51% (inactive),-2.73% (inactive)
Cc1ccc(S(=O)(=O)NC(=O)NN2CCCCCC2)cc1,112% (inactive),81.1% (inactive),114% (inactive),14% (inactive),100%,114%,-3.38% (inactive),4.17% (inactive)
Cc1cc(C)c(NC(=O)CSc2nnc(-c3ccncc3)n2Cc2ccco2)c(C)c1,91% (inactive),109% (inactive),97.4% (inactive),3.25% (inactive),94.2%,97.4%,-2.7% (inactive),-4.73% (inactive)
O=C(NCc1cccs1)C1CC(=O)N(C2CCCC2)C1 (stereo unspecified),87% (inactive),91.1% (inactive),94.4% (inactive),7.15% (inactive),87.3%,94.4%,2.6% (inactive),8.03% (inactive)
N#Cc1ccc(CSc2nnc(-c3ccccn3)n2-c2ccccc2)cc1,62% (inactive),93.5% (inactive),95.1% (inactive),6.06% (inactive),89.1%,95.1%,-7.67% (inactive),-1.09% (inactive)
O=C(CN1CCN(c2nc(-c3ccc(F)cc3)cs2)CC1)NCc1ccc2c(c1)OCO2,175% (inactive),69% (inactive),91.2% (inactive),15.9% (inactive),75.2%,91.2%,-6.49% (inactive),13.5% (inactive)
CCCCOc1ccc(S(=O)(=O)n2c(C)nc3ccccc32)cc1,138% (inactive),53.2% (inactive),87.1% (inactive),-7.77% (inactive),94.8%,87.1%,-3.38% (inactive),1.33% (inactive)
COc1cccc(N2C(=O)N(c3ccccc3Cl)C3CS(=O)(=O)CC32)c1 (stereo unspecified),93% (inactive),106% (inactive),98% (inactive),9.28% (inactive),88.7%,98%,-6.71% (inactive),3.45% (inactive)
O=C(NCCN1CCOCC1)C1CCC(=O)N1Cc1ccccc1Cl (stereo unspecified),148% (inactive),96.4% (inactive),90% (inactive),3.78% (inactive),86.3%,90%,-1.43% (inactive),-1.48% (inactive)
C/C(Cl)=C\Cn1c(NCCc2ccccc2)nc2c1c(=O)n(C)c(=O)n2C,86% (inactive),78.7% (inactive),76% (inactive),9.38% (inactive),66.6%,76%,-7.97% (inactive),2.17% (inactive)
O=C1CCc2cc(OCCCCc3nnnn3C3CCCCC3)ccc2N1,98% (inactive),78.6% (inactive),101% (inactive),13% (inactive),88.2%,101%,1.82% (inactive),-4% (inactive)
Cc1cc(C(=O)Nc2ccc(S(=O)(=O)Nc3onc(C)c3C)cc2)cs1,101% (inactive),101% (inactive),99.4% (inactive),2.97% (inactive),96.4%,99.4%,-3.38% (inactive),0% (inactive)
COCCn1nnnc1CN1CCC(Cc2ccccc2)CC1,134% (inactive),102% (inactive),95.3% (inactive),5.17% (inactive),90.1%,95.3%,-3.84% (inactive),4.68% (inactive)
C/C(=C\c1ccco1)C1C(C#N)=C(N)OC2=C1C(=O)CC(C)(C)C2 (stereo unspecified),110% (inactive),108% (inactive),80.1% (inactive),-9.17% (inactive),89.2%,80.1%,-7.43% (inactive),1.09% (inactive)
Cc1cc(Cl)ccc1OCC(=O)Nn1c(C)ccc1C,68% (inactive),101% (inactive),94% (inactive),11.1% (inactive),82.9%,94%,-1.37% (inactive),-4.68% (inactive)
CC(=O)c1ccc(N2CCN(C(=O)c3cc(C)on3)CC2)cc1,100% (inactive),97.7% (inactive),111% (inactive),12.4% (inactive),98.9%,111%,-6.99% (inactive),-3.82% (inactive)
CC(C)C12CN3CC(C(C)C)(CN(C1)C3c1ccc3c(c1)OCO3)C2=O (stereo unspecified),117% (inactive),91.8% (inactive),85.5% (inactive),-0.655% (inactive),86.2%,85.5%,-1.6% (inactive),0.18% (inactive)
Cc1nnc(SCCCn2c(N3CCCCC3)nc3c2c(=O)[nH]c(=O)n3C)s1,104% (inactive),92% (inactive),97.4% (inactive),10.2% (inactive),87.1%,97.4%,-6.03% (inactive),4% (inactive)
CC(C)CC(c1nnnn1C(C)(C)C)N1CCN(C2CCCC2)CC1 (stereo unspecified),101% (inactive),96.6% (inactive),95.2% (inactive),10.4% (inactive),84.8%,95.2%,-7.33% (inactive),2.91% (inactive)
N#Cc1c(-c2ccc3c(c2)OCO3)csc1N,96% (inactive),83.9% (inactive),95.2% (inactive),1.51% (inactive),93.7%,95.2%,3.29% (inactive),4.73% (inactive)
O=C(O)c1cccc(NC(=O)C23CC4CC(C2)CC(n2cnc(Cl)n2)(C4)C3)c1,122% (inactive),105% (inactive),96.9% (inactive),5.78% (inactive),91.1%,96.9%,-1.95% (inactive),0.98% (inactive)
O=C(O)CCCc1ccccc1,97% (inactive),91.8% (inactive),98% (inactive),1.58% (inactive),96.4%,98%,-0.91% (inactive),8% (inactive)
c1ccc(-c2nc3cnccn3c2Nc2ccc3c(c2)OCCO3)cc1,96% (inactive),107% (inactive),91.5% (inactive),38.5% (inactive),52.9%,91.5%,-5.47% (inactive),-1.27% (inactive)

SMILES,viability [1],viability [2],viability [3],differential viability (reversal) ([4]; H69AR cells + 2 uM doxorubicin),"viability [4, 7]","viability [4, 8]",inhibition [5],inhibition [6]
CC1CCCCN1C(=O)Cn1nnc(-c2cccnc2)n1 (stereo unspecified),92% (inactive),97.2% (inactive),103% (inactive),8.68% (inactive),94.6%,103%,-7.81% (inactive),-1.13% (inactive)
Cc1ccc2c(c1)C(N1CCCC1=O)CC(c1ccco1)N2 (stereo unspecified),108% (inactive),74.7% (inactive),68.7% (inactive),2.15% (inactive),66.6%,68.7%,-5.6% (inactive),-6.51% (inactive)
CCn1nnnc1SCC(=O)Nc1nc(-c2cccs2)cs1,110% (inactive),83.8% (inactive),86.5% (inactive),18.2% (inactive),68.3%,86.5%,-11% (inactive),3.87% (inactive)
O=C(Nc1ccccc1C(=O)NCCCn1ccnc1)c1ccccc1,81% (inactive),94.4% (inactive),96.8% (inactive),9.21% (inactive),87.6%,96.8%,-6.62% (inactive),-8% (inactive)
CCCC(=O)Nc1c2c(nn1-c1ccc(OC)cc1)CS(=O)C2 (stereo unspecified),103% (inactive),109% (inactive),102% (inactive),9.39% (inactive),92.8%,102%,-2.73% (inactive),6.07% (inactive)
COc1ccc(NC(=O)CSc2c(C)nn(-c3nnc(C)c(=O)[nH]3)c2C)cc1,101% (inactive),98.2% (inactive),113% (inactive),17% (inactive),95.5%,113%,-0.41% (inactive),-6.45% (inactive)
CC(=O)[C@H]1CC[C@H]2[C@@H]3CCC4=CC(=O)CC[C@]4(C)[C@H]3[C@H](O)C[C@]12C,87% (inactive),83.6% (inactive),100% (inactive),3.85% (inactive),96.6%,100%,2.08% (inactive),-6.83% (inactive)
c1ccc(OCCCn2nnc(-c3ccncc3)n2)cc1,109% (inactive),108% (inactive),95.8% (inactive),-1.02% (inactive),96.8%,95.8%,-5.21% (inactive),4.73% (inactive)
Cc1ccc2c(c1)nnn2C1CCN(C(=O)NC23CC4CC(CC(C4)C2)C3)CC1,72% (inactive),102% (inactive),92.1% (inactive),8.39% (inactive),83.7%,92.1%,-8.08% (inactive),0.16% (inactive)
Cc1ccc(OCC(O)Cn2c(NCCc3ccccc3)nc3c2c(=O)[nH]c(=O)n3C)cc1 (stereo unspecified),60% (inactive),88.8% (inactive),93.9% (inactive),-5.09% (inactive),99%,93.9%,-3.97% (inactive),-1.27% (inactive)
Cc1nnc(SCC(=O)NCc2ccc3c(c2)OCO3)s1,87% (inactive),103% (inactive),101% (inactive),-12.3% (inactive),113%,101%,-2.33% (inactive),5.82% (inactive)
Cc1nnc(SCc2cccc(Oc3ccccc3)c2)n1N,74% (inactive),89.3% (inactive),99.6% (inactive),5.25% (inactive),94.4%,99.6%,-5.89% (inactive),6.18% (inactive)
CN(CCc1ccccn1)c1ncnc2[nH]ncc12,102% (inactive),116% (inactive),97.6% (inactive),9.97% (inactive),87.6%,97.6%,-6.62% (inactive),-2.36% (inactive)
Cc1cc(C)cc(C(=O)N2CCC(C(N)=O)CC2)c1,91% (inactive),105% (inactive),97.2% (inactive),9.71% (inactive),87.5%,97.2%,-8.78% (inactive),0% (inactive)
CCOC(=O)c1cnc(SC2CC(=O)N(c3ccc(OC)c(OC)c3)C2=O)nc1N (stereo unspecified),121% (inactive),101% (inactive),111% (inactive),14% (inactive),96.8%,111%,-0.55% (inactive),1.13% (inactive)
CC(=O)c1n[nH]nc1NC(=O)c1ccccc1,120% (inactive),97.6% (inactive),89.9% (inactive),-6.65% (inactive),96.6%,89.9%,-1.69% (inactive),0.16% (inactive)
CCOc1ccccc1NC(=O)CSc1nnc2c(CC)c(C)nc(N)n12,104% (inactive),113% (inactive),96.3% (inactive),-3.08% (inactive),99.4%,96.3%,-5.81% (inactive),-0.91% (inactive)
CCOCCCNC(=O)C1CCC(CNS(=O)(=O)c2cccc3nsnc23)CC1 (stereo unspecified),102% (inactive),84.6% (inactive),88.3% (inactive),-5.31% (inactive),93.6%,88.3%,0% (inactive),-4.92% (inactive)
CC1(C)CC(=O)C(CC(=O)NC(=O)NCc2ccccc2)=C(O)C1,114% (inactive),81.9% (inactive),105% (inactive),9.89% (inactive),94.7%,105%,-4.52% (inactive),-10% (inactive)
O=C(O)c1ccc(C2SCC(=O)N2Cc2ccccc2)cc1 (stereo unspecified),95% (inactive),109% (inactive),96.9% (inactive),1.26% (inactive),95.6%,96.9%,-1.07% (inactive),0% (inactive)
Cc1csc(NC(=O)c2ccoc2C)n1,103% (inactive),84.6% (inactive),86.3% (inactive),-5.44% (inactive),91.8%,86.3%,-4.66% (inactive),-8.39% (inactive)
Cc1cnc(NC(=O)CSc2nnc(-c3ccccc3)n2Cc2ccccc2)s1,99% (inactive),82.5% (inactive),90.2% (inactive),4.35% (inactive),85.8%,90.2%,0.55% (inactive),13.3% (inactive)
CC1CCCC(C)N1CCNC(=O)C1CCN(S(=O)(=O)N2CCCCC2)CC1 (stereo unspecified),93% (inactive),110% (inactive),104% (inactive),13.1% (inactive),90.7%,104%,-1.2% (inactive),-2.55% (inactive)

# Source: PubChem BioAssay
